From PubChem
In the library only some 1.7% were active in any assay of this set; here they are far more common.
CHRM5 antagonist: CHRM5 antagonism in calcium assay. P08912. CHO-hM5 cells, Fluo-8 calcium fluorescence, ACh EC80. actives 0.59% (n = 360,000). inhibition, % at 3 µM;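 active = inhibition above a per-plate cutoff, the mean of that plate's test compounds plus 3 SD, cut at about 27% in these data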
Target sequence (P08912 whole entry, looked up): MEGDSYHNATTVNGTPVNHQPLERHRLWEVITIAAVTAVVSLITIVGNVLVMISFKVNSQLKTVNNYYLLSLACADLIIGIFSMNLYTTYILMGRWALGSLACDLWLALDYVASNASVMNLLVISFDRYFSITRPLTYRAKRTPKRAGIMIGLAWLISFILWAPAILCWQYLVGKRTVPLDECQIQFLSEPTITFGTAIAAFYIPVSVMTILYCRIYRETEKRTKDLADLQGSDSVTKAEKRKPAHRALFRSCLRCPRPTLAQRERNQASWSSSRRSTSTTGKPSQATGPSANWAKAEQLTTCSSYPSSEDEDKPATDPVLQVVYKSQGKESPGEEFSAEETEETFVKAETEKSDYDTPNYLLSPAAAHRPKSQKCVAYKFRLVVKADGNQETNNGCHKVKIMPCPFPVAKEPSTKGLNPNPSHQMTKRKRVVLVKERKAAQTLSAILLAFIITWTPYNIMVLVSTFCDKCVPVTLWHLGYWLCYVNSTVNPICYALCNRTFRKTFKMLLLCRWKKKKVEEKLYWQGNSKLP
CHO-K1 Ca PAM: M1 PAM counterscreen hit in parental CHO-K1 cells | ATP EC20, Fluo-8 calcium fluorescence; 0% at ATP EC20, 100% at ATP max | activation, % at 3 µM | actives 0.02% (n = 360,000) | AID 602247;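 active = activation above the run cutoff, the mean activation of all test compounds plus 3 SD, cut at about 40% in these data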;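 note: peak over basal fluorescence ratio in a 140 s read after ATP addition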
CHRM5 agonist: agonists of human muscarinic M5 receptor (CHRM5). actives 0.19% (n = 360,000). CHO-K1 hM5 cells, Fluo-8 calcium fluorescence; 0% DMSO wells, 100% maximal acetylcholine response. P08912. activation, % at 3 µM. AID 624037;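 active = activation above the run's mean over test compounds plus 3 SD, cut at about 23% in these data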;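 note: signal is peak over basal fluorescence ratio across the kinetic read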
CHRM5 PAM: potentiates acetylcholine response at human M5 receptor; P08912; CHO-K1 hM5, Fluo-8 calcium, ACh EC20 PAM; 0% = ACh EC20, 100% = ACh EC100; activation, % at 3 µM; actives 0.3% (n = 360,000);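 active = activation above the run cutoff, the mean activation of all test compounds plus 3 SD, cut at about 18% in these data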
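Assay system: CHO-K1 hM5 cells / Incubation: Fluo-8 loading 80 min at 37 °C plus 30 min room temperature / Technique: Fluo-8 calcium dye fluorescence, kinetic read / Repeats: single replicate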
CHO-K1 Ca ag: nonselective activator or artifact in parental CHO-K1 cells; activation, % at 3 µM; Fluo-8 calcium fluorescence; scaled to maximal ATP response, vehicle zero; actives 0.48% (n = 360,000); AID 602248; in the data active = activation above about 15%;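 note: untransfected CHO-K1 host cells lacking M1 receptor as counterscreen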
CHO-K1 Ca antag: counter-screen for M1 antagonists: effect in parental CHO-K1 cells. ATP-induced calcium, Fluo-8 fluorescence. inhibition, % at 3 µM. actives 0.6% (n = 360,000);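 active = inhibition above a per-plate cutoff, the plate's mean sample inhibition plus 3 SD, cut at about 24% in these data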
A number is an active result; – = inactive.

SMILES | CHRM5 antagonist | CHO-K1 Ca PAM | CHRM5 agonist | CHRM5 PAM | CHO-K1 Ca ag | CHO-K1 Ca antag
O=C(Cn1c(=O)cnc2ccccc21)Nc1cc(Cl)ccc1N1CCOCC1 | – | – | – | – | – | –
COc1ccccc1CCN=C(N)NS(=O)(=O)c1ccc(C)cc1 | – | – | – | – | 17.4 | –
COc1ccc(C(O)(CCc2ccccc2)CCN2CCCCC2)cc1 (stereo unspecified) | – | – | – | – | – | –
COC(=O)c1ccccc1NC(=O)CSc1nc(C)cc(C)n1 | – | – | – | – | – | –
CCC1CN2CCc3cc(OC)c(OC)cc3C2CC1CC1c2cc(OC)c(OC)cc2CCN1C(=O)C(Cc1c[nH]c2ccccc12)NC(=O)OC(C)(C)C (stereo unspecified) | 26.9 | – | – | – | – | –
COc1ccc(C(=O)N2CCN=C2c2ccccc2)cc1OC | – | – | – | – | – | 26.2
COc1cc(-c2noc(C)c2-c2ccc(N(C)C)nc2)cc(OC)c1OC | – | – | 36 | – | 32 | –
CCOC(=O)c1sc(NC(=O)Nc2cccc(Cl)c2)cc1C | 36.9 | – | – | – | 17.7 | 38.8
CCN(CC)CCNC(=O)C1c2ccccc2Oc2ccccc21 | 59 | – | – | – | – | –
Cc1ccnc(NS(=O)(=O)c2ccc(NS(=O)(=O)c3ccccc3)cc2)n1 | – | – | – | 23.3 | – | –
O=C(Nc1ccc(S(=O)(=O)NCc2cccnc2)cc1)c1ccccc1Cl | – | – | – | – | – | –
Cc1cc(C)c2c(CN3CCN(Cc4ccccc4)CC3)cc(=O)oc2c1 | – | – | – | – | 17 | –
c1ccc(CNc2nc(NCc3ccccc3)c3ccccc3n2)cc1 | 39.4 | – | – | – | – | –
CCOc1ccc(NC(=NCc2ccc3c(c2)OCO3)SC2CC(=O)N(c3ccc(OCC)cc3)C2=O)cc1 (stereo unspecified) | – | – | – | 19 | – | –
CSc1nc2c(c(=O)[nH]1)C(c1ccc(F)cc1)CC(=O)N2 (stereo unspecified) | – | – | – | – | – | –
COc1cccc(CN2CCNC(=O)C2CC(=O)N(C)C2CCOCC2)c1OC (stereo unspecified) | 28.0 | – | – | – | – | –
CN(C)[C@@H]1CCC[C@H]1OC(=O)C(c1ccccc1)c1ccccc1 | 53 | – | – | – | – | –
O=C(O)c1c(-c2ccccc2)c(-c2ccccc2)nc2ccccc12 | – | – | – | – | – | –
CNc1ccc(C(O)(C(F)(F)F)C(F)(F)F)cc1C(O)(C(F)(F)F)C(F)(F)F | – | – | – | – | – | 35
O=C(NNC(=O)c1ccc([N+](=O)[O-])cc1)c1ccncc1 | – | – | – | – | – | –
CCOC(=O)C(C(=O)OCC)c1cc(Br)c2noc3c2c1C(=O)c1ccccc1-3 | 33.5 | – | – | – | – | –
Cc1ccccc1Oc1ccc2c(c1)[C@@H]1C[C@H](N(C)C(=O)c3cccnc3)[C@H]([C@H](C)O)C(=O)N1CC2 | – | – | – | – | – | 33
CC[N+](CC)(CC)CCC(O)(c1ccccc1)C1CCCCC1 (stereo unspecified) | 99 | – | – | – | – | –
COc1cc(NC(=O)COc2cccc3c2OC(C)(C)C3)cc(OC)c1OC | – | – | – | – | 18 | –
CCOc1ccc(N2C(=O)C3ON(c4ccccc4)C(c4ccco4)C3C2=O)cc1 (stereo unspecified) | – | – | – | – | – | –
SMILES | CHRM5 antagonist | CHO-K1 Ca PAM | CHRM5 agonist | CHRM5 PAM | CHO-K1 Ca ag | CHO-K1 Ca antag
COc1ccc(C(c2nnnn2C(C)(C)C)N2CCN(C/C=C/c3ccccc3)CC2)cc1 (stereo unspecified) | – | – | – | – | – | –
COc1ccc(CCNC(=O)COc2ccc(-c3ccc(C)cc3)cc2)cc1OC | – | – | – | – | – | –
O=C1NC[C@@H](CCCCN2C[C@H](Cc3ccccc3)N(CC3CCCCC3)C(=O)C2=O)N(CC2CCCCC2)C1=O | – | – | – | – | 35 | –
CNc1nc2cc([N+](=O)[O-])c([N+](=O)[O-])cc2nc1NC | 29.8 | – | – | – | 17.5 | 39.3
CC(=O)N(C)c1ccc(NC(=O)Nc2ccc(Cl)cc2)cc1 | 29 | – | – | – | – | –
OC(CCN1CCCC1)(c1ccccc1)C1CCCCC1 (stereo unspecified) | 98.8 | – | – | – | – | –
O=S1(=O)CC(N2CCN(CC3CC3)CC2)CN1C1CCCC1 (stereo unspecified) | – | – | – | – | – | 26.1
Cc1cccc(C)c1NC(=S)/N=C/N(C)C | – | – | – | – | – | –
O=C(Nc1ccc(S(=O)(=O)N2CCCCC2)cc1)c1ccc(CN2CCc3ccccc3C2)cc1 | – | – | – | – | – | 33.2
COc1ccc(C(C2C(=O)CC(C)(C)CC2=O)C2C(=O)CC(C)(C)CC2=O)cc1 | – | – | – | – | 19.3 | –
CC(C)Cn1c(N)c(C(=O)COC(=O)c2ccc3ccccc3n2)c(=O)n(C)c1=O | – | – | – | – | – | –
CCOC(=O)COc1ccc(S(=O)(=O)N2CCN(c3ccc(OC)cc3)CC2)cc1 | 33.3 | – | – | – | – | –
Cn1c2ccccc2c2cc(C(=O)N3CCOCC3)sc21 | – | – | – | – | – | –
Cc1ccccc1N1C(=O)C2ON(c3ccccc3)C(c3ccco3)C2C1=O (stereo unspecified) | – | – | – | – | 15.8 | –
Cc1cc(C)c2c(CN3CCOCC3)cc(=O)oc2c1 | – | – | – | – | – | –
O=C(NC1CCCCC1)[C@@H]1CSC2c3ccccc3C(=O)N21 (stereo partly specified) | – | – | – | – | – | –
O=C(CCCN1C(=O)CCC1=O)Nc1cccc(C(F)(F)F)c1 | – | – | – | – | – | –
CCCCNc1c(-c2cccc(-c3ccc(OC)cc3)c2)nc2ccc(C)cn12 | 34.3 | – | – | – | – | –
COc1ccc(S(=O)(=O)ON=C2CC(C)(C)N(C(C)=O)C(C)(C)C2)cc1 | – | – | – | – | – | –
CCOCc1nnc(NC(=O)C2c3ccccc3Oc3ccccc32)s1 | – | – | 28 | – | 20 | –
COc1ccc(C=C2NC(=O)NC2=O)cc1O | – | – | – | – | – | –
C#CCCCCCCC#CCN(C)C | – | – | – | – | – | 25.6
CCN1CCN(CCCNC(=O)CS(=O)(=O)Cc2nc(-c3ccccc3C)oc2C)CC1 | – | – | – | – | – | –
COc1ccc(C(=O)OCc2ccccc2F)cc1S(=O)(=O)N1CCCC1 | – | – | – | – | – | –
CCOc1ccc(OCC)c(NC(=O)CCCN2C(=O)c3cccnc3C2=O)c1 | – | – | – | – | – | –
SMILES | CHRM5 antagonist | CHO-K1 Ca PAM | CHRM5 agonist | CHRM5 PAM | CHO-K1 Ca ag | CHO-K1 Ca antag
O=C(Nc1cccc(-c2nnc(-c3ccco3)o2)c1)c1ccccc1 | – | – | – | – | – | –
COc1cccc(C2/C(=C(/O)c3ccccc3)C(=O)C(=O)N2Cc2ccco2)c1 (stereo unspecified) | – | – | – | – | – | –
O=C(CN1CCCC1)N1c2ccccc2Sc2ccccc21 | 59 | – | – | – | – | –
O=C(NCCO)c1ccc2nc(-c3ccco3)c(-c3ccco3)nc2c1 | – | – | – | – | – | –
CCN(CC)CCC(O)(c1ccccc1)C1CCCCC1 (stereo unspecified) | 89 | – | – | – | – | –
O=C(NC1CC2CCCC(C1)N2C(=O)NCc1ccccc1)C1CC1 (stereo unspecified) | – | – | – | – | – | –
